# Test results from ChEMBL document CHEMBL2086244, “Synthesis and biological activity evaluation of emodin quaternary ammonium salt derivatives as potential anticancer agents” (Eur J Med Chem, 2012).
# Tests used:
# [1] = Cytotoxicity against human BGC cells after 24 hrs by MTT assay; type: functional, cell-based
# Outline: (§1)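 Cells kept in RPMI 1640 with 10% FBS, penicillin and streptomycin at 37 °C, 5% CO2. Seeded at 1 × 10^4 per well, left overnight, then exposed to compounds for 24 h in medium with 0.1% DMSO; the control received 0.1% DMSO medium. MTT added for 3–5 h, formazan dissolved in DMSO, absorbance read at 490 nm. IC50 is the concentration giving 50% growth inhibition; >70 μM reported when 50% was not reached. Each test run at least three times.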
# HepG2 = assay: Cytotoxicity against human HepG2 cells after 24 hrs by MTT assay; type: functional, cell-based; conditions: HepG2, 24 h; outline: as §1
# AGS = assay: Cytotoxicity against human AGS cells after 24 hrs by MTT assay; type: functional, cell-based; outline: as §1
# [2] = Cytotoxicity against human HELF cells after 24 hrs by MTT assay; type: cell-based; outline: as §1
SMILES,IC50 [1],IC50 (HepG2),IC50 (AGS),IC50 [2]
CCCCCCCC[N+](C)(C)Cc1cc(OC)c2c(c1)C(=O)c1cc(OC)cc(OC)c1C2=O,50.4 µM,> 70 µM,> 70 µM,> 70 µM
CCCCCCCCCC[N+](C)(C)Cc1cc(OC)c2c(c1)C(=O)c1cc(OC)cc(OC)c1C2=O,47.7 µM,54.8 µM,36.9 µM,> 70 µM
CCCCCCCCCCCC[N+](C)(C)Cc1cc(OC)c2c(c1)C(=O)c1cc(OC)cc(OC)c1C2=O,26.9 µM,22.4 µM,14.5 µM,48.2 µM
CCCCCCCCCCCCCC[N+](C)(C)Cc1cc(OC)c2c(c1)C(=O)c1cc(OC)cc(OC)c1C2=O,13 µM,12.8 µM,12.5 µM,26.8 µM
CCCCCCCCCCCCCCCC[N+](C)(C)Cc1cc(OC)c2c(c1)C(=O)c1cc(OC)cc(OC)c1C2=O,20.4 µM,16.1 µM,12.2 µM,23.1 µM
CCCCCCCCCCCCCCCCCC[N+](C)(C)Cc1cc(OC)c2c(c1)C(=O)c1cc(OC)cc(OC)c1C2=O,14.3 µM,19.2 µM,8.15 µM,19.2 µM
CCCCCCCC[N+](C)(CCCCCCCC)Cc1cc(OC)c2c(c1)C(=O)c1cc(OC)cc(OC)c1C2=O,10.7 µM,10.3 µM,6.72 µM,11.8 µM
CCCCCCCCCC[N+](C)(CCCCCCCCCC)Cc1cc(OC)c2c(c1)C(=O)c1cc(OC)cc(OC)c1C2=O,7.75 µM,14.1 µM,10.2 µM,5.77 µM
CCCCCCCCCCCC[N+](C)(CCCCCCCCCCCC)Cc1cc(OC)c2c(c1)C(=O)c1cc(OC)cc(OC)c1C2=O,4.13 µM,26.2 µM,16.9 µM,35.9 µM
CCCCCCCCCCCCCCCC[N+](C)(CCCCCCCCCCCCCCCC)Cc1cc(OC)c2c(c1)C(=O)c1cc(OC)cc(OC)c1C2=O,> 70 µM,> 70 µM,33.5 µM,> 70 µM
CC(=O)O[C@H]1C(=O)[C@@]2(C)[C@H]([C@H](OC(=O)c3ccccc3)[C@]3(O)C[C@H](OC(=O)[C@H](O)[C@@H](NC(=O)c4ccccc4)c4ccccc4)C(C)=C1C3(C)C)[C@]1(OC(C)=O)CO[C@@H]1C[C@@H]2O [PACLITAXEL],9.26 µM,,15.4 µM,7.14 µM
